# Test results: ChEMBL document CHEMBL1817556, “Substituted lactam and cyclic azahemiacetals modulate Pseudomonas aeruginosa quorum sensing” (Bioorg Med Chem, 2011)
# Assays:
# [1] = target: T1, Acyl-homoserine-lactone synthase (Pseudomonas aeruginosa (strain ATCC 15692 / PAO1 / 1C / PRS 101 / LMG12228)) (UniProt P33883); experiment: Modulation of Pseudomonas aeruginosa lacZ-fused lasI expressed in Escherichia coli DH5alpha co-expressing pBAD-lasR assessed as 3-oxo-C12-AHL-induced effect at 0.20 mM after 3 hrs by beta-galactosidase assay relative to control
# T1 sequence (whole entry): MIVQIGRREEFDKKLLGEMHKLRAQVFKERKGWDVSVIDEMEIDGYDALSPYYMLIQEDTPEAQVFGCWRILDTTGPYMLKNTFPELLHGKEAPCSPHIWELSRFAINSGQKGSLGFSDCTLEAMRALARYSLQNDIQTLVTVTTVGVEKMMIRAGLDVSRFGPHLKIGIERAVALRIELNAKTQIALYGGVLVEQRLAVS
# Outline: (§1)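 E. coli DH5α carrying pSC11 (PlasI-lacZ translational fusion) and pJN105L (PBAD-lasR) was grown overnight in LB with ampicillin (100 μg/ml) and gentamicin (15 μg/ml), then diluted to OD600 0.150. Arabinose (0.2% w/v), 3-oxo-C12-AHL (2 μM) and test compound or DMSO were added. Cultures were shaken 3 h at 37 °C. β-Galactosidase activity was read in Miller units and expressed as % of the solvent sample. Triplicates per biological replicate, repeated at least twice; paired two-tailed t-test.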
# [2] = target: 3-(3-hydroxydecanoyloxy)decanoate synthase (Pseudomonas aeruginosa (strain ATCC 15692 / PAO1 / 1C / PRS 101 / LMG12228)) (UniProt Q51559); experiment: Modulation of Pseudomonas aeruginosa lacZ-fused rhlA expressed in Escherichia coli DH5alpha co-expressing Ptac-rhlR assessed as C4-AHL-induced effect at 0.81 mM after 4 hrs by beta-galactosidase assay relative to control
# Outline: (§2)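 E. coli DH5α carrying pECP61.5 (Ptac-rhlR, PrhlA-lacZ), grown overnight in LB with ampicillin 100 μg/ml and diluted to OD600 0.150. At OD600 1.0, 1 mM IPTG, 2 μM C4-HSL and compound or DMSO were added. Cultures were shaken 4 h at 37 °C, then β-galactosidase was read in Miller units. Activity is % of solvent sample, from triplicates per biological replicate, with at least two repeats.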
# [3] = target: T1, Acyl-homoserine-lactone synthase (Pseudomonas aeruginosa (strain ATCC 15692 / PAO1 / 1C / PRS 101 / LMG12228)); experiment: Modulation of Pseudomonas aeruginosa lacZ-fused lasI expressed in Escherichia coli DH5alpha co-expressing pBAD-lasR assessed as 3-oxo-C12-AHL-induced effect at 0.81 mM after 3 hrs by beta-galactosidase assay relative to control; outline: as §1
# [4] = target: 3-(3-hydroxydecanoyloxy)decanoate synthase (Pseudomonas aeruginosa (strain ATCC 15692 / PAO1 / 1C / PRS 101 / LMG12228)) (UniProt Q51559); experiment: Modulation of Pseudomonas aeruginosa lacZ-fused rhlA expressed in Escherichia coli DH5alpha co-expressing Ptac-rhlR assessed as C4-AHL-induced effect at 0.40 mM after 4 hrs by beta-galactosidase assay relative to control
# Outline: (§3)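 rhl reporter: E. coli DH5α carrying pECP61.5 (Ptac-rhlR, PrhlA-lacZ) was grown overnight in LB with ampicillin (100 μg/ml) only, then diluted to OD600 0.150. It was induced with 1 mM IPTG, and 2 μM C4-HSL plus compound or DMSO were added at OD600 1.0. Cultures were shaken 4 h at 37 °C. β-Galactosidase activity was read in Miller units as % of the solvent sample. Triplicates per biological replicate, at least two repeats; paired two-tailed t-test.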
# [5] = target: 3-(3-hydroxydecanoyloxy)decanoate synthase (Pseudomonas aeruginosa (strain ATCC 15692 / PAO1 / 1C / PRS 101 / LMG12228)) (UniProt Q51559); experiment: Modulation of Pseudomonas aeruginosa lacZ-fused rhlA expressed in Escherichia coli DH5alpha co-expressing Ptac-rhlR assessed as C4-AHL-induced effect at 0.20 mM after 4 hrs by beta-galactosidase assay relative to control; outline: as §3
# [6] = target: T1, Acyl-homoserine-lactone synthase (Pseudomonas aeruginosa (strain ATCC 15692 / PAO1 / 1C / PRS 101 / LMG12228)); experiment: Modulation of Pseudomonas aeruginosa lacZ-fused lasI expressed in Escherichia coli DH5alpha co-expressing pBAD-lasR assessed as 3-oxo-C12-AHL-induced effect at 0.40 mM after 3 hrs by beta-galactosidase assay relative to control; outline: as §1
# [7] = target: T1, Acyl-homoserine-lactone synthase (Pseudomonas aeruginosa (strain ATCC 15692 / PAO1 / 1C / PRS 101 / LMG12228)); experiment: Modulation of Pseudomonas aeruginosa lacZ-fused lasI expressed in Escherichia coli DH5alpha co-expressing pBAD-lasR assessed as 3-oxo-C12-AHL-induced effect at 0.61 mM after 3 hrs by beta-galactosidase assay relative to control; outline: as §1
# [8] = target: 3-(3-hydroxydecanoyloxy)decanoate synthase (Pseudomonas aeruginosa (strain ATCC 15692 / PAO1 / 1C / PRS 101 / LMG12228)) (UniProt Q51559); experiment: Modulation of Pseudomonas aeruginosa lacZ-fused rhlA expressed in Escherichia coli DH5alpha co-expressing Ptac-rhlR assessed as C4-AHL-induced effect at 0.61 mM after 4 hrs by beta-galactosidase assay relative to control; outline: as §2
# [9] = target: 3-(3-hydroxydecanoyloxy)decanoate synthase (Pseudomonas aeruginosa (strain ATCC 15692 / PAO1 / 1C / PRS 101 / LMG12228)) (UniProt Q51559); experiment: Modulation of Pseudomonas aeruginosa lacZ-fused rhlA expressed in Escherichia coli DH5alpha co-expressing Ptac-rhlR assessed as C4-AHL-induced effect at 0.33 mM after 4 hrs by beta-galactosidase assay relative to control; outline: as §3
# [10] = target: T1, Acyl-homoserine-lactone synthase (Pseudomonas aeruginosa (strain ATCC 15692 / PAO1 / 1C / PRS 101 / LMG12228)); experiment: Modulation of Pseudomonas aeruginosa lacZ-fused lasI expressed in Escherichia coli DH5alpha co-expressing pBAD-lasR assessed as 3-oxo-C12-AHL-induced effect at 0.17 mM after 3 hrs by beta-galactosidase assay relative to control; outline: as §1
# [11] = target: T1, Acyl-homoserine-lactone synthase (Pseudomonas aeruginosa (strain ATCC 15692 / PAO1 / 1C / PRS 101 / LMG12228)); experiment: Modulation of Pseudomonas aeruginosa lacZ-fused lasI expressed in Escherichia coli DH5alpha co-expressing pBAD-lasR assessed as 3-oxo-C12-AHL-induced effect at 0.33 mM after 3 hrs by beta-galactosidase assay relative to control; outline: as §1
# [12] = target: 3-(3-hydroxydecanoyloxy)decanoate synthase (Pseudomonas aeruginosa (strain ATCC 15692 / PAO1 / 1C / PRS 101 / LMG12228)) (UniProt Q51559); experiment: Modulation of Pseudomonas aeruginosa lacZ-fused rhlA expressed in Escherichia coli DH5alpha co-expressing Ptac-rhlR assessed as C4-AHL-induced effect at 0.50 mM after 4 hrs by beta-galactosidase assay relative to control; outline: as §3
# [13] = target: 3-(3-hydroxydecanoyloxy)decanoate synthase (Pseudomonas aeruginosa (strain ATCC 15692 / PAO1 / 1C / PRS 101 / LMG12228)) (UniProt Q51559); experiment: Modulation of Pseudomonas aeruginosa lacZ-fused rhlA expressed in Escherichia coli DH5alpha co-expressing Ptac-rhlR assessed as C4-AHL-induced effect at 0.67 mM after 4 hrs by beta-galactosidase assay relative to control; outline: as §2
# [14] = target: T1, Acyl-homoserine-lactone synthase (Pseudomonas aeruginosa (strain ATCC 15692 / PAO1 / 1C / PRS 101 / LMG12228)); experiment: Modulation of Pseudomonas aeruginosa lacZ-fused lasI expressed in Escherichia coli DH5alpha co-expressing pBAD-lasR assessed as 3-oxo-C12-AHL-induced effect at 0.50 mM after 3 hrs by beta-galactosidase assay relative to control; outline: as §1
# [15] = target: 3-(3-hydroxydecanoyloxy)decanoate synthase (Pseudomonas aeruginosa (strain ATCC 15692 / PAO1 / 1C / PRS 101 / LMG12228)) (UniProt Q51559); experiment: Modulation of Pseudomonas aeruginosa lacZ-fused rhlA expressed in Escherichia coli DH5alpha co-expressing Ptac-rhlR assessed as C4-AHL-induced effect at 0.17 mM after 4 hrs by beta-galactosidase assay relative to control; outline: as §3
# [16] = target: T1, Acyl-homoserine-lactone synthase (Pseudomonas aeruginosa (strain ATCC 15692 / PAO1 / 1C / PRS 101 / LMG12228)); experiment: Modulation of Pseudomonas aeruginosa lacZ-fused lasI expressed in Escherichia coli DH5alpha co-expressing pBAD-lasR assessed as 3-oxo-C12-AHL-induced effect at 0.67 mM after 3 hrs by beta-galactosidase assay relative to control; outline: as §1
# [17] = target: T1, Acyl-homoserine-lactone synthase (Pseudomonas aeruginosa (strain ATCC 15692 / PAO1 / 1C / PRS 101 / LMG12228)); experiment: Modulation of Pseudomonas aeruginosa lacZ-fused lasI expressed in Escherichia coli DH5alpha co-expressing pBAD-lasR assessed as 3-oxo-C12-AHL-induced effect at 0.58 mM after 3 hrs by beta-galactosidase assay relative to control; outline: as §1
# [18] = target: T1, Acyl-homoserine-lactone synthase (Pseudomonas aeruginosa (strain ATCC 15692 / PAO1 / 1C / PRS 101 / LMG12228)); experiment: Modulation of Pseudomonas aeruginosa lacZ-fused lasI expressed in Escherichia coli DH5alpha co-expressing pBAD-lasR assessed as 3-oxo-C12-AHL-induced effect at 0.39 mM after 3 hrs by beta-galactosidase assay relative to control; outline: as §1
# [19] = target: 3-(3-hydroxydecanoyloxy)decanoate synthase (Pseudomonas aeruginosa (strain ATCC 15692 / PAO1 / 1C / PRS 101 / LMG12228)) (UniProt Q51559); experiment: Modulation of Pseudomonas aeruginosa lacZ-fused rhlA expressed in Escherichia coli DH5alpha co-expressing Ptac-rhlR assessed as C4-AHL-induced effect at 0.19 mM after 4 hrs by beta-galactosidase assay relative to control; outline: as §3
# [20] = target: 3-(3-hydroxydecanoyloxy)decanoate synthase (Pseudomonas aeruginosa (strain ATCC 15692 / PAO1 / 1C / PRS 101 / LMG12228)) (UniProt Q51559); experiment: Modulation of Pseudomonas aeruginosa lacZ-fused rhlA expressed in Escherichia coli DH5alpha co-expressing Ptac-rhlR assessed as C4-AHL-induced effect at 0.58 mM after 4 hrs by beta-galactosidase assay relative to control; outline: as §2
# [21] = target: 3-(3-hydroxydecanoyloxy)decanoate synthase (Pseudomonas aeruginosa (strain ATCC 15692 / PAO1 / 1C / PRS 101 / LMG12228)) (UniProt Q51559); experiment: Modulation of Pseudomonas aeruginosa lacZ-fused rhlA expressed in Escherichia coli DH5alpha co-expressing Ptac-rhlR assessed as C4-AHL-induced effect at 0.39 mM after 4 hrs by beta-galactosidase assay relative to control; outline: as §3
# [22] = target: 3-(3-hydroxydecanoyloxy)decanoate synthase (Pseudomonas aeruginosa (strain ATCC 15692 / PAO1 / 1C / PRS 101 / LMG12228)) (UniProt Q51559); experiment: Modulation of Pseudomonas aeruginosa lacZ-fused rhlA expressed in Escherichia coli DH5alpha co-expressing Ptac-rhlR assessed as C4-AHL-induced effect at 0.78 mM after 4 hrs by beta-galactosidase assay relative to control; outline: as §2
# [23] = target: T1, Acyl-homoserine-lactone synthase (Pseudomonas aeruginosa (strain ATCC 15692 / PAO1 / 1C / PRS 101 / LMG12228)); experiment: Modulation of Pseudomonas aeruginosa lacZ-fused lasI expressed in Escherichia coli DH5alpha co-expressing pBAD-lasR assessed as 3-oxo-C12-AHL-induced effect at 0.78 mM after 3 hrs by beta-galactosidase assay relative to control; outline: as §1
# [24] = target: T1, Acyl-homoserine-lactone synthase (Pseudomonas aeruginosa (strain ATCC 15692 / PAO1 / 1C / PRS 101 / LMG12228)); experiment: Modulation of Pseudomonas aeruginosa lacZ-fused lasI expressed in Escherichia coli DH5alpha co-expressing pBAD-lasR assessed as 3-oxo-C12-AHL-induced effect at 0.19 mM after 3 hrs by beta-galactosidase assay relative to control; outline: as §1
# [25] = target: 3-(3-hydroxydecanoyloxy)decanoate synthase (Pseudomonas aeruginosa (strain ATCC 15692 / PAO1 / 1C / PRS 101 / LMG12228)) (UniProt Q51559); experiment: Modulation of Pseudomonas aeruginosa lacZ-fused rhlA expressed in Escherichia coli DH5alpha co-expressing Ptac-rhlR assessed as C4-AHL-induced effect at 0.77 mM after 4 hrs by beta-galactosidase assay relative to control; outline: as §2
# [26] = target: T1, Acyl-homoserine-lactone synthase (Pseudomonas aeruginosa (strain ATCC 15692 / PAO1 / 1C / PRS 101 / LMG12228)); experiment: Modulation of Pseudomonas aeruginosa lacZ-fused lasI expressed in Escherichia coli DH5alpha co-expressing pBAD-lasR assessed as 3-oxo-C12-AHL-induced effect at 0.77 mM after 3 hrs by beta-galactosidase assay relative to control; outline: as §1
smiles,measurement,setting,value
CCCCCCSC[C@H]1NC(=O)[C@H](O)[C@@H]1O,Activity,[1],96%
same,Activity,[2],161%
same,Activity,[3],68%
same,Activity,[4],129%
same,Activity,[5],132%
same,Activity,[6],78%
same,Activity,[7],79%
same,Activity,[8],148%
CCCCCCCCCCCCSC[C@@H]1CCC(=O)N1,Activity,[9],106%
same,Activity,[10],52%
same,Activity,[11],32%
same,Activity,[12],109%
same,Activity,[13],106%
same,Activity,[14],18%
same,Activity,[15],103%
same,Activity,[16],11%
CCCCCCCCCSC[C@@H]1CCC(=O)N1,Activity,[17],18%
same,Activity,[18],26%
same,Activity,[19],95%
same,Activity,[20],108%
same,Activity,[21],115%
same,Activity,[22],137%
same,Activity,[23],6%
same,Activity,[24],72%
CCCCCCCCCSC[C@@H]1CCC(O)N1 (mixture of isomers),Activity,[17],57%
same,Activity,[18],65%
same,Activity,[25],99%
same,Activity,[19],93%
same,Activity,[20],100%
same,Activity,[21],80%
same,Activity,[26],47%
same,Activity,[24],74%
